ChEMBL document CHEMBL1146234, “Synthesis and biological evaluation of N-pyrazolyl-N'-alkyl/benzyl/phenylureas: a new class of potent inhibitors of interleukin 8-induced neutrophil chemotaxis” (J Med Chem, 2007)
Activity calls are given as the source filed them. The rule behind the calls is not given here.

Experiments:
[1] = molecular target: T1, Tyrosine-protein kinase ZAP-70 (Homo sapiens) (UniProt P43403); test: Binding affinity to Zap70
T1 sequence (whole entry): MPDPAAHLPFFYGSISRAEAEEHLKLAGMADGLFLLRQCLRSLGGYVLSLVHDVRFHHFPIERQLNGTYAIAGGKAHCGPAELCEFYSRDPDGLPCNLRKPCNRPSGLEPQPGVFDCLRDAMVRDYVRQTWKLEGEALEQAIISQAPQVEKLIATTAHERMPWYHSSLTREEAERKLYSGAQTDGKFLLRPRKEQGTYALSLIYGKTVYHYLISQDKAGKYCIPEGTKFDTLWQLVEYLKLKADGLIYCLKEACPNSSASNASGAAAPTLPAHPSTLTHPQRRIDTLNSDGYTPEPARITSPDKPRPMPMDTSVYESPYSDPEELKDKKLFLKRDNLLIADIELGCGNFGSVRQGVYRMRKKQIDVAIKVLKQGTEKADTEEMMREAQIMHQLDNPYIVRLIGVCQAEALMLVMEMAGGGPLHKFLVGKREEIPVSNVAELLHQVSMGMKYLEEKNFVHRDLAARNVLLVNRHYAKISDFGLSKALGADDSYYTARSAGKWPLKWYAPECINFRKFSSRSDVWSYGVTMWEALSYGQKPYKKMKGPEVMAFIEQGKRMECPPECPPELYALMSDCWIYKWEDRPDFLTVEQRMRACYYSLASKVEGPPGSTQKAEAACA

[2] = system: Neutrophil; test: Inhibition of fMLP-induced neutrophil chemotaxis after 45 mins by Boyden chamber assay; assay type: functional, cell-based; details: Homo sapiens
Procedure, shortened: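 Leading-front Boyden assay with donor neutrophils. Cells were preincubated 15 min at room temperature ± compound. Then 4 × 10⁵ cells were placed above a 3 µm cellulose ester filter, with IL8 or fMLP below. After 45 min at 37 °C, filters were hematoxylin-stained and the leading-front distance was read at ×400, 5 fields per filter, in duplicate. Net migration = stimulated minus spontaneous. IC₅₀ came from nonlinear regression, ≥3 experiments.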

[3] = molecular target: T2, C-C chemokine receptor type 3 (Homo sapiens) (UniProt P51677); test: Binding affinity to CCR3
T2 sequence (whole entry): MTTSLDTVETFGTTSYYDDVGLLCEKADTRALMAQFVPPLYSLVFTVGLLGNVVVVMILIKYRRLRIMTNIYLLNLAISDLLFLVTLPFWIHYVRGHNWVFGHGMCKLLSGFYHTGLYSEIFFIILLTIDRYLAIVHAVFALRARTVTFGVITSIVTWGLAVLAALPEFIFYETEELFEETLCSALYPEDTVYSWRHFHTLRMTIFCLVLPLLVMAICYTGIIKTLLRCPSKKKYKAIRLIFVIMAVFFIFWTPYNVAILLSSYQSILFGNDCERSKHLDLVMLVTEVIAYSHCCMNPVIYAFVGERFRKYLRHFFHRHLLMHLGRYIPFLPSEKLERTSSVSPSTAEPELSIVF

[4] = molecular target: T3, Mitogen-activated protein kinase 13 (Homo sapiens) (UniProt O15264); test: Binding affinity p38delta
T3 sequence (whole entry): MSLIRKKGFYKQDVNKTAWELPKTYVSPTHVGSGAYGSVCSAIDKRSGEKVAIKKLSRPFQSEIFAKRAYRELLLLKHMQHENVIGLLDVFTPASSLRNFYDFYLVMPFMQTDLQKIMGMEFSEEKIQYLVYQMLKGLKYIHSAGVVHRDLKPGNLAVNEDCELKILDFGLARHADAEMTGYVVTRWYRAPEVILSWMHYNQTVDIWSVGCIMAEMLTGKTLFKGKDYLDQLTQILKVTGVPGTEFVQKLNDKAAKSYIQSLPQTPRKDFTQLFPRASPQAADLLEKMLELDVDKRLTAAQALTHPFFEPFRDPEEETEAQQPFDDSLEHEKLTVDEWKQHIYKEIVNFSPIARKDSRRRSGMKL

[5] = molecular target: T4, Mitogen-activated protein kinase 12 (Homo sapiens) (UniProt P53778); test: Binding affinity to p38-gamma
T4 sequence (whole entry): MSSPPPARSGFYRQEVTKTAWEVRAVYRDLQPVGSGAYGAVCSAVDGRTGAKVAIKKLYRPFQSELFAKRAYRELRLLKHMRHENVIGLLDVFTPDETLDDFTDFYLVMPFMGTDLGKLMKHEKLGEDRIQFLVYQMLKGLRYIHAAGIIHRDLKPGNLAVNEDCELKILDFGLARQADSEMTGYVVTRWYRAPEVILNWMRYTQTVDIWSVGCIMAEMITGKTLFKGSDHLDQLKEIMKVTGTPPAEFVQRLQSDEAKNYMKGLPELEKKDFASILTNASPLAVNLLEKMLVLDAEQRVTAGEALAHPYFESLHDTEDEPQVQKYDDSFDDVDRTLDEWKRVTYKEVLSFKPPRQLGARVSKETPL

[6] = molecular target: Mitogen-activated protein kinase 3 (Homo sapiens) (UniProt P27361); test: Binding affinity to ERK1
[7] = molecular target: Mitogen-activated protein kinase 8 (Homo sapiens) (UniProt P45983); test: Binding affinity to JNK1
[8] = molecular target: Mitogen-activated protein kinase 9 (Homo sapiens) (UniProt P45984); test: Binding affinity to JNK2
[9] = molecular target: T5, C-X-C chemokine receptor type 1 (Homo sapiens) (UniProt P25024); test: Binding affinity to CXCR1
T5 sequence (whole entry): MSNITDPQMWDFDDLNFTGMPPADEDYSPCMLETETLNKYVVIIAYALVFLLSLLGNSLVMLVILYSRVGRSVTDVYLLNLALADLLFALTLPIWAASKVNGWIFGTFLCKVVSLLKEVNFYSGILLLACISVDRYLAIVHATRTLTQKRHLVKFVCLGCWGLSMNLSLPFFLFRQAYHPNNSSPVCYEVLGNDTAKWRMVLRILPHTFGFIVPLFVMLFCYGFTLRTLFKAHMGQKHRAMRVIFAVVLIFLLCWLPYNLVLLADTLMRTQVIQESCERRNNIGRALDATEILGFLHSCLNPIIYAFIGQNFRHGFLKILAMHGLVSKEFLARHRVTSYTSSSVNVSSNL

[10] = molecular target: Mitogen-activated protein kinase 11 (Homo sapiens) (UniProt Q15759); test: Binding affinity to p38beta2
[11] = system: Neutrophil; test: Cytotoxicity against human neutrophils assessed as viable cells after 2 hrs; assay type: functional; set-up: concentration or dose not given beside the values
Procedure, shortened: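 Human neutrophils (2 × 10⁶/mL) from healthy donors were incubated 2 h at 37 °C under CO₂ in HBSS:PBS (3:1) with 1 mg/mL BSA, with compounds. Membrane integrity was read by fluorescein diacetate/ethidium bromide staining for 10 min at room temperature, under UV dark-field microscopy. Green cells were scored viable; red nuclei were scored necrotic.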

[12] = molecular target: RAC-alpha serine/threonine-protein kinase (Homo sapiens) (UniProt P31749); test: Binding affinity to Akt1
Sequence of RAC-alpha serine/threonine-protein kinase (Homo sapiens) (P31749 whole entry): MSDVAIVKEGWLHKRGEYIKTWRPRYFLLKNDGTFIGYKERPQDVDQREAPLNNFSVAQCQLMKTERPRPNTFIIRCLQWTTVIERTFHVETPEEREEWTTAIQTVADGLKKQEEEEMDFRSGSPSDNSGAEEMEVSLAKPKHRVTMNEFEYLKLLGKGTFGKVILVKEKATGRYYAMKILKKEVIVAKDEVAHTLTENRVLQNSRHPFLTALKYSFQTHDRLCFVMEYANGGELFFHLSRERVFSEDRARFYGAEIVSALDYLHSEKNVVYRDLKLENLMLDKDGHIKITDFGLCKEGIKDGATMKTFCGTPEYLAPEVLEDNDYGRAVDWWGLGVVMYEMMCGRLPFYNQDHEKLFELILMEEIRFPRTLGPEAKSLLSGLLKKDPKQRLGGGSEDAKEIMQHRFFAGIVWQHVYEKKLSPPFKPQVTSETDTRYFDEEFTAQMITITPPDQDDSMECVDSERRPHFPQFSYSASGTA

Sequence of Mitogen-activated protein kinase 8 (Homo sapiens) (P45983 whole entry): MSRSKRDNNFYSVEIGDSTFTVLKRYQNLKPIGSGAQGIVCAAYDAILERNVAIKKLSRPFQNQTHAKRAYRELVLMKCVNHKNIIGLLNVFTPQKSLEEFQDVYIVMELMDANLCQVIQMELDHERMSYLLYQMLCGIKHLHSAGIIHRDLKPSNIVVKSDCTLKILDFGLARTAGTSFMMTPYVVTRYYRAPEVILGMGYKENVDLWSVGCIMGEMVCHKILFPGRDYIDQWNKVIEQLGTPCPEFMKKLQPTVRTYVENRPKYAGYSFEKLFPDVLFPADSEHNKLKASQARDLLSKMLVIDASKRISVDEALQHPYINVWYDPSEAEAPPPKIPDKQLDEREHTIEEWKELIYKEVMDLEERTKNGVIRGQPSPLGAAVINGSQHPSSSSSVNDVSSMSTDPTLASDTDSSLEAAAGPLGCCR
Sequence of Mitogen-activated protein kinase 9 (Homo sapiens) (P45984 whole entry, looked up): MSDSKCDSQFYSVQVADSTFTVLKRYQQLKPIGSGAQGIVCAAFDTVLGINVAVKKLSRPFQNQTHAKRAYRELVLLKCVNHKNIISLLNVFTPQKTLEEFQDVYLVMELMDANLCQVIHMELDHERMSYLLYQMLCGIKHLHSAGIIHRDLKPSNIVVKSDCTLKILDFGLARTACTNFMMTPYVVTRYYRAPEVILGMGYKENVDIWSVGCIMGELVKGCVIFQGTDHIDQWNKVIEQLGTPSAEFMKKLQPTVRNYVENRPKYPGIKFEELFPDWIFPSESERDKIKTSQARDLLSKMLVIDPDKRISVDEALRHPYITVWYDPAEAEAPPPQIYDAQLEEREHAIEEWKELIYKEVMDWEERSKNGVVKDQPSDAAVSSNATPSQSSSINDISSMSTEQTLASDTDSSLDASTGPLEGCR
Sequence of Mitogen-activated protein kinase 3 (Homo sapiens) (P27361 whole entry): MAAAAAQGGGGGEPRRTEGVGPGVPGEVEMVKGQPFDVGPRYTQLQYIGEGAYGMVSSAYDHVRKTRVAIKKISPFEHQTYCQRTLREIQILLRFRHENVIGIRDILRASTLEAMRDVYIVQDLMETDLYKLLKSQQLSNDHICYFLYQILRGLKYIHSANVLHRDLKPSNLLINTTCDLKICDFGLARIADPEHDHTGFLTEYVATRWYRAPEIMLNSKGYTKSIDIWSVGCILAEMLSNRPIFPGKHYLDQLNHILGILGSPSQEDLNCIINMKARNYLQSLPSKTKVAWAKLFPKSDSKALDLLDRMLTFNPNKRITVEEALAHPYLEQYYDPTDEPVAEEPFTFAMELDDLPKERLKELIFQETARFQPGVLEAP
Sequence of Mitogen-activated protein kinase 11 (Homo sapiens) (Q15759 whole entry): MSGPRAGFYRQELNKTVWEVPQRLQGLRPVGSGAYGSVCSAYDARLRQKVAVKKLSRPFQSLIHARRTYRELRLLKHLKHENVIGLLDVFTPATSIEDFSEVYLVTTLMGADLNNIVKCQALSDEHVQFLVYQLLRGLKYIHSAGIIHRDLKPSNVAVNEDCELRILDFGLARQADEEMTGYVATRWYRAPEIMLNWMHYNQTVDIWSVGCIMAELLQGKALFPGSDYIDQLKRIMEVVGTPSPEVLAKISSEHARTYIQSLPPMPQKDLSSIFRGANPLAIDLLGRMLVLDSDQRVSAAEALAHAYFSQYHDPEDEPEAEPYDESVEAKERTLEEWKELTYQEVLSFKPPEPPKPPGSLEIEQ

| Activity [1] | Activity [3] | Activity [4] | Activity [5] | Activity [6] | Activity [7] | Activity [8] | Activity [9] | Activity [10] | Activity [12] | Structure (SMILES) | Activity [2] | Activity [11] [%] |
| --- | --- | --- | --- | --- | --- | --- | --- | --- | --- | --- | --- | --- |
| inactive | inactive | inactive | inactive | inactive | inactive | inactive | inactive | inactive | inactive | CCOC(=O)c1cnn(CC(O)c2ccccc2)c1NC(=O)Nc1ccccc1 (stereo unspecified) | inactive | 90 |
| inactive | inactive | inactive | inactive | inactive | inactive | inactive | inactive | inactive | inactive | CCOC(=O)c1cnn(CC(O)c2ccccc2)c1NC(=O)NCc1ccccc1 (stereo unspecified) | inactive | 90 |
| inactive | inactive | inactive | inactive | inactive | inactive | inactive | inactive | inactive | inactive | CCOC(=O)c1cnn(CC(O)c2ccccc2)c1NC(=O)NC(C)C (stereo unspecified) | inactive | 90 |
